ChEMBL document CHEMBL3352269, “Discovery of 2-Pyridylpyrimidines as the First Orally Bioavailable GPR39 Agonists” (ACS Med Chem Lett, 2014)

How the values were obtained:
[1] = target: T1, G-protein coupled receptor 39 (Mus musculus, UniProt Q5U431); assay: Agonist activity at mouse GPR39 expressed in HEK293 cells by IP1 assay; type: functional, cell-based
T1 sequence (Q5U431 whole entry): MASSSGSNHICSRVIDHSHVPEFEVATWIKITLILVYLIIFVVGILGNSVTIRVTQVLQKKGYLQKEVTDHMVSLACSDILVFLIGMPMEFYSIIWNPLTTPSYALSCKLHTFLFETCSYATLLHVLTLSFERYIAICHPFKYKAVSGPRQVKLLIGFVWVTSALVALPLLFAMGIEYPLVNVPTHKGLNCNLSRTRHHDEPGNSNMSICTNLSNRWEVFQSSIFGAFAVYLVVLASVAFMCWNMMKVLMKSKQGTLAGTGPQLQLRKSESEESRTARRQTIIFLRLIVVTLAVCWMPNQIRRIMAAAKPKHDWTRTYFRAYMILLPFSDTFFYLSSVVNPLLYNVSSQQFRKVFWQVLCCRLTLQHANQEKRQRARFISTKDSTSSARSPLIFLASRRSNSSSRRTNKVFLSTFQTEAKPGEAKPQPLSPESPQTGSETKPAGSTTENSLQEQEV
Summary of the method: (§1)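 Gαq signalling read as inositol-1-phosphate (IP1) accumulation in HEK293 cells overexpressing human, mouse or rat GPR39. EC50 taken from an 11-point dose–response curve run in triplicate. Replicates range from 1 to 4, with standard deviation where available.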

[2] = target: T2, G-protein coupled receptor 39 (Homo sapiens, UniProt O43194); assay: Agonist activity at human GPR39 expressed in HEK293 cells by IP1 assay; type: functional, cell-based; summary of the method: as §1
T2 sequence (O43194 whole entry): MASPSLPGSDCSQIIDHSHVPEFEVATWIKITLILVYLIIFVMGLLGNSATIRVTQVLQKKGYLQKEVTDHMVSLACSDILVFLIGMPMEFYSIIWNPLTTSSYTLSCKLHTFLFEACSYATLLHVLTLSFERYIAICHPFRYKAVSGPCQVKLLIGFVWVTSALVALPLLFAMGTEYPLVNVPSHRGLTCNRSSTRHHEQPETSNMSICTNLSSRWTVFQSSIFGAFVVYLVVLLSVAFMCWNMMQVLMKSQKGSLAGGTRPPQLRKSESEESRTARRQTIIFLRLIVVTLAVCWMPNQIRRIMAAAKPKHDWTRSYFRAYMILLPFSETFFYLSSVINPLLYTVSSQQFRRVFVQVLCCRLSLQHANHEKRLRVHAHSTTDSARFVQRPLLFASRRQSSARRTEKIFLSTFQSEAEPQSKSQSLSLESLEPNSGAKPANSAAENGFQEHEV

[3] = Hepatic clearance in rat liver microsomes; type: ADME
Summary of the method: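 Predicted hepatic clearance calculated from intrinsic clearance in rat liver microsomes.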

[4] = Protection against cytokine-induced cell death in rat INS-1E cells assessed as caspase 3/7 activity; type: functional, cell-based
Summary of the method: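 Rat insulinoma INS-1E cells (beta-cell phenotype) were treated with cytokines to induce cell death. Caspase 3/7 activity was the read-out. Dose–response run in triplicate.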

[5] = target: T3, G-protein coupled receptor 39 (Homo sapiens) (UniProt O43194); assay: Agonist activity at human GPR39 expressed in HEK293 cells by cAMP assay relative to forskolin; type: functional, cell-based
T3 sequence (whole entry): T2 sequence (O43194 whole entry)
Summary of the method: (§2)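 cAMP accumulation (Gαs signalling) in HEK293 cells overexpressing human GPR39. Dose–response curve run in triplicate, 1–16 replicates. EC50 derived from the curve. Percent efficacy is expressed relative to the cAMP response to 25 μM forskolin.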

[6] = target: T2, G-protein coupled receptor 39; assay: Agonist activity at human GPR39 expressed in HEK293 cells by cAMP assay; type: functional, cell-based; summary of the method: as §2
[7] = Induction of GLP1 secretion in mouse STC1 cells incubated for 2 hrs by fluorescent bead based ELISA method; type: functional, cell-based; conditions: STC-1, 2 h
Summary of the method: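 Mouse enteroendocrine STC-1 cells, which express endogenous GPR39, were assayed for GLP-1 secretion over a dose–response run in triplicate. Maximal activity is expressed as fold increase in GLP-1 over the DMSO control.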

Protein Gpr39 = target: T4, Protein Gpr39 (Rattus norvegicus, UniProt A6QR73); assay: Agonist activity at rat GPR39 expressed in HEK293 cells by IP1 assay; type: functional, cell-based; summary of the method: as §1
T4 sequence (A6QR73 whole entry): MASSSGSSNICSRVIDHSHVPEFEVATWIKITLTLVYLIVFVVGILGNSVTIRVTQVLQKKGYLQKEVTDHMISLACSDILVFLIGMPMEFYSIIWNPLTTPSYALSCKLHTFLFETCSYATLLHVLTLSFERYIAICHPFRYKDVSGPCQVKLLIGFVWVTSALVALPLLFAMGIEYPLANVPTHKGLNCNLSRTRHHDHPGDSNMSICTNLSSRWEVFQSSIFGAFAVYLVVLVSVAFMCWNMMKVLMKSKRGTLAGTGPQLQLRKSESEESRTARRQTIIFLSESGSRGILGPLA

Structure (SMILES) | EC50 [1] | EC50 [2] | CLhep predicted [3] | other results
CNc1nc(NCc2ccc(Cl)cc2)cc(-c2ccccn2)n1 | 3 nM | 15 nM | – | –
CNc1nc(NC2(c3ccc(Cl)cc3)CCC2)cc(-c2ccccn2)n1 | 34 nM | 25 nM | > 52.3 mL/min/kg | –
Cc1nc(NCc2ccc(Cl)cc2)cc(-c2ccccn2)n1 | 17 nM | 81 nM | > 52.3 mL/min/kg | –
CNc1nc(NCc2ccncc2)cc(-c2ccccn2)n1 | 304 nM | 87 nM | – | –
FC(F)(F)CNc1nc(NCc2ccc(Cl)cc2)cc(-c2ccccn2)n1 | 1 nM | 60 nM | > 52.3 mL/min/kg | –
CNc1nc(NCc2ccc(NC(C)=O)cc2)cc(-c2ccccn2)n1 | 2 nM | 5 nM | 35.9 mL/min/kg | EC50 [4]: 1200 nM; Efficacy [5]: 48%; EC50 [6]: 550 nM; EC50 [7]: 4400 nM; EC50 (Protein Gpr39): 2 nM
CNc1nc(Nc2ccc(N(C)C(C)=O)cc2)cc(-c2ccccn2)n1 | 2610 nM | 1180 nM | – | –

More lines, main results first:

EC50 [1] | EC50 [2] | CLhep predicted [3] | Structure (SMILES) | other results
365 nM | 73 nM | – | CNc1nc(NCC(C)(C)C)cc(-c2ccccn2)n1 | –
6720 nM | > 25000 nM | – | CN(C)c1nc(NCC2CC2)cc(-c2ccccn2)n1 | –
115 nM | 164 nM | – | CNc1nc(NCC2CC2)cc(-c2ccccn2)n1 | –
10000 nM | 22000 nM | – | c1ccc(-c2cc(NCC3CC3)ncn2)nc1 | –
10 nM | 11 nM | – | CNc1nc(NCC2CCCCC2)cc(-c2ccccn2)n1 | –
1500 nM | 5000 nM | – | CC(C)(C)CNc1nc(NCC2CC2)cc(-c2ccccn2)n1 | –
